For 87 molecules, activation and normalized cell count results are on record in PubChem BioAssay AID1296 (Columbia University Molecular Screening Center, 2008).

Structures are written as SMILES. About 1,000 (0.77%) of roughly 130,000 compounds were called active. Inconclusive results (about 1%) are left out. This is one part of a sample in which actives are shown more often than they occur.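 Rule for the calls: active = activation at 2 µM above a set limit, confirmed on inspection of the cell images; inconclusive = above the set limit but not confirmed on image inspection; inactive = the rest.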

The nature of this test: insulin gene promoter stimulation in islet cells – imaging, TRM-6 cells, eGFP reporter, cell count, primary screen (AID 1296).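 For activation: share of cells whose green reporter signal exceeds an intensity cutoff.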 To be noted: at 2 µM; activation: stronger effect = higher value, plate-scaled: unstimulated 0, stimulated control 100; normalized cell count: measured here: cell count (toxicity). The essentials:
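Test system: human fetal islet-derived TRM-6 cells with tamoxifen-inducible insulin promoter–eGFP reporter. Compound dosing: 2 µM final, single concentration. Incubation: tamoxifen pre-incubation 15 h overnight, then compound exposure 48 h at 37 °C. Signal: fixed-cell fluorescence microscopy, eGFP plus Hoechst.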
On to `Cc1cs/c(=N\N=C\c2ccc(O)cc2)n1Cc1ccco1`, for which the activation was -7.69% (inactive) and the normalized cell count stood at 109%.
Regarding `Cc1ccnc(NC(=O)Cn2ccc([N+](=O)[O-])n2)c1`, the activation was 5.71% (inactive) and the normalized cell count amounted to 124%.
On to `O=C(NNc1ncnc2c1cnn2-c1ccccc1)c1ccco1`, for which the activation is 500% (active) and the normalized cell count came out at 142%.
With `Cc1ccc(-c2noc(CSc3nnc(-c4ccccc4)n3C)n2)cc1`, the activation was -8.33% (inactive) and the normalized cell count was 65.9%.
Consider `Cc1ccc(C(=O)CSc2nc3ccccc3c(=O)n2N)o1`, for which the activation was -5.26% (inactive) and the normalized cell count was found to be 137%.
In the same order, the values of `COC(=O)c1ccccc1NC(=S)NC(=O)c1ccccc1F` are 0% (inactive) and 112%.
For `CCn1c(SCC(=O)Nc2nccs2)nnc1-c1ccco1`, the activation was 0% (inactive) and the normalized cell count is 131%.
Taken in the same sequence, the figures for `CCOc1nnc(C)c2c(C)n(-c3cccc(Cl)c3)nc12` were 162% (active) and 134%.
For the molecule `COc1ccc(CS(=O)/C(Cl)=C(/Cl)C(=O)Nc2ccc(OC)nc2)cc1` (centres undefined), the activation was 669% (active) and the normalized cell count stood at 10.6%.
Regarding `CC1=NNC(=O)C1CCC(=O)N/N=C\c1ccc(Cl)c(Cl)c1` (centres undefined), the activation was 0% (inactive) and the normalized cell count worked out at 124%.
In the same order, the values of `O=C(Nc1ccccc1F)c1ccc(Cn2cc(Br)cn2)cc1` are 0% (inactive) and 118%.
For the molecule `COc1ccc(S(=O)(=O)N2CCC(C(=O)N3CCc4ccccc4C3)CC2)cc1OC`, the activation is 8.7% (inactive) and the normalized cell count was 157%.
Taken in the same sequence, the figures for `Clc1ccc(-c2nnc(-c3ccccc3)nc2N2CCSCC2)cc1` were -5.41% (inactive) and 97.6%.
In the same order, the values of `Cc1ccc(/C=N/NC(=O)Cn2ccc(C(F)(F)F)n2)o1` are 8.33% (inactive) and 128%.
In the same order, the values of `C/C(=N\NC(=O)c1ccc(NS(=O)(=O)c2cccs2)cc1)c1ccc2ccccc2c1` are 157% (inactive) and 72.7%.
With `O=C(COC(=O)c1cc(S(=O)(=O)N2CCCCC2)ccc1Cl)NCc1ccco1`, the activation was -5.56% (inactive) and the normalized cell count was found to be 260%.
Take `Cc1cccc(NC(=O)C2CC(=O)OC23CCCC3)c1` (centres undefined): the activation is 7.14% (inactive) and the normalized cell count was 75.4%.
Take `O=C(Nc1ccc(S(=O)(=O)N2CCc3ccccc3C2)cc1)c1ccccc1`: the activation was 407% (active) and the normalized cell count was 116%.
Take `CCC(=O)/C(=C(/O)c1ccccc1)c1nc2ccccc2[nH]1`: the activation is 0% (inactive) and the normalized cell count stood at 134%.
Take `COc1ccc(C)cc1NC(=O)CSc1ccc(Cl)cc1`: the activation is -5.56% (inactive) and the normalized cell count was found to be 93.7%.
On to `O=C(CSc1nc2ccc([N+](=O)[O-])cc2[nH]1)c1ccc(Cl)cc1`, for which the activation was -3.7% (inactive) and the normalized cell count was found to be 85.9%.
For `Cc1cccc(C)c1OC(=O)CSc1nnc(-c2ccccc2)o1`, the activation is 487% (active) and the normalized cell count came to 75.9%.
Taken in the same sequence, the figures for `Cn1cc(/C=C/c2nc3ccccc3c(=O)n2-c2cccc([N+](=O)[O-])c2)c2ccccc21` were -9.09% (inactive) and 111%.
Consider `COC(=O)c1cc(C(=O)CSc2nc(C)cc(C)n2)ccc1O`, for which the activation is -5.56% (inactive) and the normalized cell count is 111%.
On to `CCOC(=O)c1c(NC(=O)c2ccc(Br)o2)sc2c1CCCC2`, for which the activation is -3.7% (inactive) and the normalized cell count amounted to 119%.
In the same order, the values of `O=S(=O)(c1cccs1)N1CCc2ccccc2C1` are -90.9% (inactive) and 90.9%.
In the case of `CCN(CC)CC1(O)CCN(C(=O)c2ccc(Cl)c(Cl)c2)CC1`, the activation is 275% (active) and the normalized cell count came to 33.3%.
In the same order, the values of `Cn1nccc1CNC(=O)c1ccnn1C` are 7.69% (inactive) and 127%.
`CCOC(=O)c1c(NC(=O)C2CC=CCC2C(=O)O)sc(C)c1CC` (centres undefined): the activation is -5.88% (inactive) and the normalized cell count came to 110%.
On to `O=C(CSc1nnc(-c2ccoc2)o1)N1CCOCC1`, for which the activation is -9.09% (inactive) and the normalized cell count was determined as 105%.
`Cc1nc2ccc(C(=O)N3CCSCC3)cc2s1`: the activation is 6.06% (inactive) and the normalized cell count was 60.2%.
In the same order, the values of `COc1ccc(C)cc1Nc1nc(-c2c(C)[nH]c3ccccc23)cs1` are -3.7% (inactive) and 68.8%.
Regarding `CC(C)CNC(=S)Nc1ccc(F)cc1`, the activation is -6.9% (inactive) and the normalized cell count was found to be 136%.
In the case of `CCCCOc1ccc(C(=O)NN2CCN(C)CC2)cc1`, the activation was 0% (inactive) and the normalized cell count was found to be 149%.
On to `CC(C)NC(=O)C(=O)N/N=C/c1ccco1`, for which the activation is 0% (inactive) and the normalized cell count was 130%.
As to `O=C(COc1ccccc1)N1CCc2ccccc2C1`, the activation is 3.45% (inactive) and the normalized cell count was determined as 131%.
Turning to `COc1ccc(-c2noc(-c3ccc(C)cc3)n2)cc1`, the activation is 1.41% (inactive) and the normalized cell count is 143%.
On to `CC1CCCN(CCOCCOc2ccccc2-c2ccccc2)C1` (centres undefined), for which the activation is 7.14% (inactive) and the normalized cell count is 133%.
As for `COc1ccc(-c2noc(CSc3ccc(C)cc3)n2)cc1`, the activation was 521% (active) and the normalized cell count was 77.9%.
As to `COC(=O)[C@H]1Cc2cnoc2C[C@]1(C)C(=O)O`, the activation was 0% (inactive) and the normalized cell count worked out at 176%.
In the case of `N#Cc1ccc(Oc2cc(C(F)(F)F)nc(-c3ccccn3)n2)cc1`, the activation is -9.09% (inactive) and the normalized cell count was found to be 91.7%.
Take `CC(=O)NCCC(=O)Nc1nc(C)c(Cc2ccc3c(c2)OCO3)s1`: the activation is 0% (inactive) and the normalized cell count came out at 42.1%.
With `N#C/C(=C\c1ccc(N2CCOCC2)o1)C(=O)N1CCOCC1`, the activation is 7.41% (inactive) and the normalized cell count turned out to be 99.1%.
In the case of `CCC1SC(CC)C(=O)N(CC(=O)NC2CCCCC2)C1=O` (centres undefined), the activation is -8.33% (inactive) and the normalized cell count is 80.9%.
`CSCc1ccc(C(=O)Nc2cc(C)cc(C)c2)cc1`: the activation was -9.09% (inactive) and the normalized cell count was 139%.
As for `CCN(CC)S(=O)(=O)c1cc(C(=O)Nc2ccccn2)ccc1C`, the activation is 309% (inactive) and the normalized cell count was 42.6%.
In the same order, the values of `Cc1nnc(SCC(=O)N2CCOCC2)[nH]c1=O` are 0% (inactive) and 145%.
For the molecule `CCOc1cc(/C=C2/C(=N)N3OC(C)=CC3=NC2=O)ccc1OC`, the activation was 6.67% (inactive) and the normalized cell count came to 55.1%.
Taken in the same sequence, the figures for `Cc1nn(-c2ccccc2)c(C)c1/C=C/C(=O)OC(C)C(N)=O` (centres undefined) were -68.8% (inactive) and 181%.
Take `CN(C)c1nnnn1-c1ccc(Cl)cc1`: the activation is 0% (inactive) and the normalized cell count came out at 128%.
Taken in the same sequence, the figures for `Cn1nc(-c2ccc(N3CCOCC3)c(NC(=O)c3ccccc3)c2)c2ccccc2c1=O` were 0% (inactive) and 95.6%.
For `CN=C1S/C(=C\c2ccc(Sc3ccc(Cl)cc3)o2)C(=O)N1C`, the activation was -2.7% (inactive) and the normalized cell count was 43.5%.
Turning to `c1ccc(CC2CCN(c3nc4ccccc4n4cnnc34)CC2)cc1`, the activation was -7.14% (inactive) and the normalized cell count was found to be 111%.
For `O=C(CN1C(=O)NC2(CCCCC2)C1=O)NCCC1=CCCCC1`, the activation is -3.7% (inactive) and the normalized cell count worked out at 86.8%.
`COC(=O)c1ccc(NC(=O)CSc2nnc(CNc3ccc(OC)cc3)n2C)cc1`: the activation is 0% (inactive) and the normalized cell count was found to be 125%.
On to `CN(c1ccc(OCC(=O)OCC(=O)Nc2cccc([N+](=O)[O-])c2)cc1)S(=O)(=O)c1ccc(F)cc1`, for which the activation is -8.57% (inactive) and the normalized cell count was 119%.
In the case of `Cc1cccc(C(=O)N2CCCN(C(=O)c3cccc(C)c3)CC2)c1`, the activation was 3.23% (inactive) and the normalized cell count is 110%.
`Cc1nc2ccccc2cc1C(=O)N/N=C/c1ccc([N+](=O)[O-])cc1`: the activation was -75% (inactive) and the normalized cell count is 81%.
Consider `Cc1ccc(C(C)(C)C)c(OCCCCN2CCCC2)c1`, for which the activation was -1.96% (inactive) and the normalized cell count was determined as 97.2%.
As for `COc1cc(NC(=S)NCCSc2ccc(C)cc2)cc(OC)c1`, the activation is -3.12% (inactive) and the normalized cell count was determined as 116%.
Taken in the same sequence, the figures for `O=C(c1ccc(Cl)c([N+](=O)[O-])c1)N1CCN(c2ccccc2)CC1` were 4.35% (inactive) and 49.2%.
On to `CN(C)c1ccc(/C=C2\NC(=S)N(Cc3ccccc3)C2=O)cc1`, for which the activation is 170% [may fluoresce] (active) and the normalized cell count was 95.4%.
As for `Cn1nc(-c2ccccc2)c(-c2nc(-c3ccc(Cl)cc3)no2)c1Cl`, the activation was 471% (active) and the normalized cell count was 71.1%.
As for `CC1Cc2ccccc2N1C(=O)CSc1nc2ccccc2o1` (centres undefined), the activation was 7.14% (inactive) and the normalized cell count is 87.7%.
For the molecule `CCCn1c(=S)[nH]c2ccc(C(F)(F)F)cc21`, the activation was 205% (active) and the normalized cell count was 78%.
Taken in the same sequence, the figures for `C=CCN(c1ccc(C(=O)Nc2cc(C)cc(C)c2)cc1)S(C)(=O)=O` were 8.11% (inactive) and 119%.
As for `COc1ccc(-c2nc3ccccc3n2CCC(C)C)cc1OC`, the activation is -9.86% (inactive) and the normalized cell count was 74.4%.
As to `CN1CCC(OC(=O)COc2ccc(Cl)cc2Cl)CC1`, the activation is 453% (active) and the normalized cell count turned out to be 63.1%.
Taken in the same sequence, the figures for `Cc1ccccc1OCC(=O)NCC(=O)OCC(=O)c1ccc2ccccc2c1` were -2.78% (inactive) and 105%.
In the same order, the values of `CCN(CCO)C(=S)Nc1cc(C(=O)OC)ccc1C(=O)OC` are 3.45% (inactive) and 127%.
With `COc1cc(NC(=O)CSc2nnc3ccc(-c4ccncc4)nn23)cc(OC)c1`, the activation was -5.26% (inactive) and the normalized cell count worked out at 108%.
Regarding `CCS(=O)(=O)Nc1cc(C(=O)OC)ccc1C(=O)OC`, the activation is -6.67% (inactive) and the normalized cell count was determined as 104%.
As to `Cc1cc(C)cc(NC(=O)CSc2ccccc2)c1`, the activation was 525% (active) and the normalized cell count is 53.5%.
On to `O=C(Nc1ccccc1C(=O)NCCCn1ccnc1)c1ccc(Cl)cc1Cl`, for which the activation is 289% (inactive) and the normalized cell count was found to be 61.3%.
As for `CCNc1nc(NC(C)C)nc(N2CC(=O)N(CC(=O)OCC)C2=N)n1`, the activation was 344% (active) and the normalized cell count is 69.4%.
As for `Cc1cc(C)c2c(n1)nn1c(N3CCN(c4cccc(Cl)c4)CC3)cc(C)nc21`, the activation was 141% (inactive) and the normalized cell count turned out to be 99.8%.
`O=C(c1ccccc1)c1ccc2nc(N3CCCCC3)c3nncn3c2c1`: the activation was 320% (active) and the normalized cell count amounted to 70%.
Taken in the same sequence, the figures for `COc1cccc(NC(=O)CN(C)C(C)C(=O)Nc2ccc(C#N)cc2)c1` (centres undefined) were 8.11% (inactive) and 96.1%.
With `CCOc1ccc(N2C(=O)Nc3ccccc3C2(O)C(=O)NCc2ccco2)cc1` (centres undefined), the activation is 0% (inactive) and the normalized cell count was 74.7%.
For `COC(=O)c1ccc(C(=O)OC)c(NC(=S)N2CCN(c3ccc(F)cc3)CC2)c1`, the activation was 403% (active) and the normalized cell count amounted to 89.4%.
For the molecule `C=CCOc1c(Br)cc(/C=N\n2nnnc2N)cc1OC`, the activation is 0% (inactive) and the normalized cell count was found to be 53.2%.
Taken in the same sequence, the figures for `CC(C)(C)N1CC(c2nc3ccccc3n2Cc2ccc(F)cc2)CC1=O` (centres undefined) were 80% (active) and 127%.
In the case of `COc1ccc(CC(=O)NCc2nnc(SCC(=O)Nc3ncc(C)s3)n2C)cc1`, the activation was -5.56% (inactive) and the normalized cell count was determined as 192%.
With `Cc1noc(C)c1CCC(=O)O`, the activation was 5.56% (inactive) and the normalized cell count came out at 134%.
As to `O=C(CCCN1C(=O)CCC1=O)Nc1ccc(Cl)c(C(F)(F)F)c1`, the activation is 444% (active) and the normalized cell count worked out at 46.3%.
For `O=C(NCN1CCN(CCO)CC1)c1cnccn1`, the activation is 6.67% (inactive) and the normalized cell count came out at 83.1%.
Taken in the same sequence, the figures for `COc1ccc(OCC(=O)N2CCN(C(=O)c3cccs3)CC2)cc1` were 9.09% (inactive) and 125%.
